Reference: ChEMBL document CHEMBL3272207, “Structure-activity relationship in cinnamamides. 2. Synthesis and pharmacological evaluation of some (E)- and (Z)-N-alkyl-alpha, beta-dimethylcinnamamides substituted on the phenyl group” (J Med Chem, 1977)
Active and inactive are the calls of the source. The calls are words filed in the database; no cut-off is given here.

What was measured:
Mus musculus [1] = assay: Anticonvulsant activity in albino Icem-CET (SPF Caw) mouse assessed as inhibition of pentylenetetrazole-induced maximal extensor seizures at 100 mg/kg, po administered 30 mins prior challenge; format: functional, organism-based; design: dose 100 mg/kg
Procedure, shortened: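 Single-dose screen at 100 mg/kg by gavage in 0.5% Methocel in fasted male Icem-CET (SPF Caw) mice, 17-22 g. Dosing was 30 min before pentylenetetrazole 130 mg/kg ip, and prevention of maximal extensor seizures was scored.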

Mus musculus [2] = assay: Behavioral toxicity in po dosed albino Icem-CET (SPF Caw) mouse assessed as tremors by Irwin's test; format: organism-based; conditions: in vivo
Mus musculus [3] = assay: Behavioral toxicity in po dosed albino Icem-CET (SPF Caw) mouse assessed as positional passivity by Irwin's test; format: organism-based; conditions: in vivo
[4] = Behavioral toxicity in po dosed albino Icem-CET (SPF Caw) mouse measured up to 7 days by Irwin's test; format: organism-based; conditions: in vivo
Mus musculus [5] = assay: Behavioral toxicity in po dosed albino Icem-CET (SPF Caw) mouse assessed as reduction in locomotor activity by Irwin's test; format: organism-based; conditions: in vivo
Mus musculus [6] = assay: Behavioral toxicity in albino Icem-CET (SPF Caw) mouse assessed as positional passivity at 25 to 800 mg/kg, po by Irwin's test; format: organism-based; design: dose 25-800 mg/kg, route oral; conditions: in vivo
Mus musculus [7] = assay: Behavioral toxicity in albino Icem-CET (SPF Caw) mouse assessed as tremors at 25 to 800 mg/kg, po by Irwin's test; format: organism-based; design: dose 25-800 mg/kg, route oral; conditions: in vivo
Mus musculus [8] = assay: Behavioral toxicity in albino Icem-CET (SPF Caw) mouse assessed as clonic type convulsion at 25 to 800 mg/kg, po by Irwin's test; format: organism-based; design: dose 25-800 mg/kg, route oral; conditions: in vivo
Mus musculus [9] = assay: Anticonvulsant activity in po dosed albino Icem-CET (SPF Caw) mouse assessed as inhibition of pentylenetetrazole-induced maximal extensor seizures compound administered 30 mins prior challenge; format: functional
Procedure, shortened: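 Pentylenetetrazole antagonism in male Icem-CET (SPF Caw) mice, 17-22 g, fasted 9 h. Compound in 0.5% Methocel was given by gavage (0.2 ml/10 g) at 4-5 doses, 20 mice per dose, 30 min before pentylenetetrazole 130 mg/kg ip. Prevention of maximal extensor seizures was scored. ED50 was calculated by probit analysis, with fiducial limits at p = 0.05.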

Mus musculus [10] = assay: Toxicity in po dosed albino Icem-CET (SPF Caw) mouse assessed as clonic type convulsion by Irwin's test; format: organism-based; conditions: in vivo
Procedure, shortened: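 Irwin test in fasted (9 h) male Icem-CET (SPF Caw) mice, 17-22 g. Oral gavage of a 0.5% Methocel suspension at screening doses of 25-800 mg/kg. Clonic-type convulsions were scored as the minimum effective dose.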

Mus musculus [11] = assay: Toxicity in po dosed albino Icem-CET (SPF Caw) mouse assessed as impairment of pinna by Irwin's test; format: organism-based; conditions: in vivo
Mus musculus [12] = assay: Toxicity in po dosed albino Icem-CET (SPF Caw) mouse assessed as impairment of corneal reflexes by Irwin's test; format: organism-based, Cornea; conditions: in vivo
[13] = Toxicity in po dosed albino Icem-CET (SPF Caw) mouse assessed as mortality measured after 24 to 72 hrs; format: organism-based; conditions: in vivo
Mus musculus [14] = assay: Behavioral toxicity in albino Icem-CET (SPF Caw) mouse assessed as positional passivity at 25 to 800 mg/kg, po measured up to 90 mins by Irwin's test; format: organism-based; design: dose 25-800 mg/kg, route oral; conditions: in vivo, 1.5 h
Mus musculus [15] = assay: Behavioral toxicity in albino Icem-CET (SPF Caw) mouse assessed as twitches at 200 to 800 mg/kg, po measured after 90 mins by Irwin's test; format: organism-based; design: dose 200-800 mg/kg, route oral; conditions: in vivo, 1.5 h
Mus musculus [16] = assay: Behavioral toxicity in albino Icem-CET (SPF Caw) mouse assessed as tremor at 200 to 800 mg/kg, po measured after 90 mins by Irwin's test; format: organism-based; design: dose 200-800 mg/kg, route oral; conditions: in vivo, 1.5 h
Mus musculus [17] = assay: Toxicity in albino Icem-CET (SPF Caw) mouse assessed as clonic type convulsion at 200 to 800 mg/kg, po measured after 90 mins by Irwin's test; format: organism-based; design: dose 200-800 mg/kg, route oral; conditions: in vivo, 1.5 h
Mus musculus [18] = assay: Behavioral toxicity in po dosed albino Icem-CET (SPF Caw) mouse assessed as excitement at 25 to 100 mg/kg, po measured up to 30 mins post dose by Irwin's test; format: organism-based; design: dose 25-100 mg/kg, route oral; conditions: in vivo, 0.5 h

SMILES	Activity (Mus musculus [1])	ED50 (Mus musculus [2]) [mg/kg]	ED50 (Mus musculus [3]) [mg/kg]	LD50 at 168 h [4] [mg/kg]	ED50 (Mus musculus [5]) [mg/kg]	ED50 (Mus musculus [9]) [mg/kg]	also measured
COc1ccc(/C(C)=C(\C)C(=O)NC2CC2)cc1	inactive	250	300	> 800	250	–	–
C=CCNC(=O)/C(C)=C(/C)c1ccc(Br)cc1	inactive	–	–	600	400	–	Activity (Mus musculus [6]): Non-toxic; Activity (Mus musculus [7]): Non-toxic; Activity (Mus musculus [8]): Non-toxic
C=CCNC(=O)/C(C)=C(\C)c1ccccc1	–	250	300	550	130	–	–
C#CCNC(=O)/C(C)=C(\C)c1ccc(OC)cc1	–	150	400	> 800	150	112	–
C=CCNC(=O)/C(C)=C(/C)c1ccc(C)cc1	inactive	400	–	> 800	280	–	Activity (Mus musculus [6]): Non-toxic; MED (Mus musculus [10]): 400 mg/kg
C=CCNC(=O)/C(C)=C(\C)c1ccc(Cl)cc1	–	70	90	300	70	–	–
C#CCNC(=O)/C(C)=C(\C)c1ccc(F)cc1	–	100	200	240	100	22.8	Activity (Mus musculus [11]): Toxic; Activity (Mus musculus [12]): Toxic
C#CCNC(=O)/C(C)=C(\C)c1ccc(C)cc1	–	150	200	> 800	120	86.4	–
C/C(C(=O)NC1CC1)=C(/C)c1ccc(F)cc1	–	70	200	300	110	25	Activity (Mus musculus [11]): Toxic; Activity (Mus musculus [12]): Toxic
C/C(C(=O)NC1CC1)=C(/C)c1ccc(Cl)cc1	–	150	> 800	300	350	–	–
COc1ccc(/C(C)=C(/C)C(=O)NC2CC2)cc1	inactive	300	–	450	300	–	Activity (Mus musculus [6]): Non-toxic; MED (Mus musculus [10]): 400 mg/kg
C=CCNC(=O)/C(C)=C(/C)c1ccccc1	inactive	400	–	600	550	–	Activity (Mus musculus [6]): Non-toxic; MED (Mus musculus [10]): 400 mg/kg
C/C(C(=O)NC1CC1)=C(\C)c1ccc(C)cc1	inactive	–	500	> 800	280	–	Activity (Mus musculus [7]): Non-toxic; Activity (Mus musculus [8]): Non-toxic
C#CCNC(=O)/C(C)=C(\C)c1ccc(Br)cc1	–	150	500	300	180	18.4	–
C/C(C(=O)NC1CC1)=C(\C)c1ccc(Cl)cc1	–	600	–	450	170	–	Activity (Mus musculus [6]): Non-toxic; Activity (Mus musculus [8]): Non-toxic
C/C(C(=O)NC1CC1)=C(/C)c1ccc(C)cc1	inactive	150	300	> 800	110	–	–
C=CCNC(=O)/C(C)=C(\C)c1ccc(F)cc1	–	130	150	400	70	40.2	Activity (Mus musculus [11]): Toxic; Activity (Mus musculus [12]): Toxic

SMILES	Activity (Mus musculus [1])	ED50 (Mus musculus [2]) [mg/kg]	ED50 (Mus musculus [3]) [mg/kg]	LD50 at 168 h [4] [mg/kg]	ED50 (Mus musculus [5]) [mg/kg]	ED50 (Mus musculus [9]) [mg/kg]	also measured
C=CCNC(=O)/C(C)=C(/C)c1ccc(F)cc1	inactive	250	300	400	270	–	MED (Mus musculus [10]): 800 mg/kg; Activity (Mus musculus [11]): Toxic; Activity (Mus musculus [12]): Toxic
C=CCNC(=O)/C(C)=C(/C)c1ccc(Cl)cc1	inactive	400	280	600	180	–	MED (Mus musculus [10]): 400 mg/kg
C/C(C(=O)NC1CC1)=C(/C)c1ccc(Br)cc1	–	130	600	–	100	8.2	LD50 [13]: 200 mg/kg
C/C(C(=O)NC1CC1)=C(\C)c1ccc(Br)cc1	–	–	450	600	300	–	Activity (Mus musculus [7]): Non-toxic; Activity (Mus musculus [8]): Non-toxic
C=CCNC(=O)/C(C)=C(/C)c1ccc(OC)cc1	inactive	400	–	400	280	–	Activity (Mus musculus [6]): Non-toxic; MED (Mus musculus [10]): 400 mg/kg
C/C(C(=O)NC1CC1)=C(\C)c1ccccc1	inactive	300	–	600	400	–	Activity (Mus musculus [6]): Non-toxic; MED (Mus musculus [10]): 400 mg/kg
O=C1NC(=O)C(c2ccccc2)(c2ccccc2)N1 [PHENYTOIN]	–	250	–	–	150	–	Activity (Mus musculus [14]): Non-toxic; Activity (Mus musculus [15]): Non-toxic; Activity (Mus musculus [16]): Non-toxic; Activity (Mus musculus [17]): Non-toxic
C=CCNC(=O)/C(C)=C(\C)c1ccc(Br)cc1	–	500	500	600	120	33.7	–
C#CCNC(=O)/C(C)=C(\C)c1ccc(Cl)cc1	–	200	400	–	60	–	LD50 [13]: 140 mg/kg
C=CCNC(=O)/C(C)=C(\C)c1ccc(OC)cc1	inactive	300	300	> 800	200	–	–
C=CCNC(=O)/C(C)=C(\C)c1cc(OC)c(OC)c(OC)c1	inactive	190	280	600	110	–	–
C#CCNC(=O)/C(C)=C(\C)c1ccccc1	–	150	400	300	150	45.3	–
C#CCNC(=O)/C(C)=C(\C)c1cc(OC)c(OC)c(OC)c1	–	150	300	500	160	53.1	–
C=CCNC(=O)/C(C)=C(\C)c1ccc(C)cc1	–	150	170	600	100	78	–
CCC1(c2ccccc2)C(=O)N=C([O-])NC1=O.[Na+] (stereo not drawn) [PHENOBARBITAL SODIUM]	–	110	180	290	180	–	Activity (Mus musculus [18]): Toxic
COc1cc(/C(C)=C(\C)C(=O)NC2CC2)cc(OC)c1OC	inactive	> 800	> 800	> 800	320	–	–
C/C(C(=O)NC1CC1)=C(/C)c1ccccc1	–	150	250	500	100	–	–
